Experimental data published in ChEMBL document CHEMBL1153215, “Investigation of the sequence and length dependence for cell-penetrating prenylated peptides” (Bioorg Med Chem Lett, 2010).
Where a SMILES comes first, the peptide text is derived from it. Bridges are numbered along the chain shown (N, C = ends). Roman numbers before positions name the chains, in order. The star is where a group is joined. Geranylgeranyl = CC(C)=CCC/C(C)=C/CC/C(C)=C/CC/C(C)=C/C*; Acryloyl(2E,3-(2-furyl)) = O=C(/C=C/c1ccco1)*

Columns and labels:
Type in all cases: ADME, cell-based
HeLa [1] = assay: Cellular uptake in human HeLa cells at 0.3 to 3 uM after 1 hr by confocal laser-scanning microscopy
Summary of the method: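 Fluorescein-labelled peptides were incubated with HeLa cells for 1 h, then the cells were washed. Cells were either fixed in 3.7% formaldehyde (1 μM peptide) or imaged live without fixation (3 μM peptide). Hoechst stained the nucleus and wheat germ agglutinin–Alexa Fluor 594 stained the plasma membrane. Internalization was viewed by confocal microscopy.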

HeLa [2] = assay: Cellular uptake in human HeLa cells at 0.3 to 3 uM by FACS
Summary of the method: (§1)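 HeLa cells were incubated with 0.3, 1.0 or 3.0 μM fluorescein-linked peptide for 1 h at 37 °C. Cells were then trypsinized and washed to remove surface-bound peptide. Fluorescence of 10,000 cells was read by flow cytometry, in triplicate. Values are geometric mean relative fluorescence ± standard deviation.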

HeLa [3] = assay: Cellular uptake in human HeLa cells at […] at 4 degC condition by FACS
Summary of the method: as §1, with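 “with” for “with 0.3,”, “1.0” for “1.0 or 3.0”, “at 4 °C,” for “for 1 h”, “°C, or under ATP-depleting conditions.” for “°C.”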

HeLa [4] = assay: Cellular uptake in human HeLa cells at 0.3 to 3 uM at 37 degC condition by FACS; summary of the method: as §1

Measured: Activity

CC(C)=CCC/C(C)=C/CC/C(C)=C/CC/C(C)=C/CSC[C@H](NC(=O)[C@H](CCCNC(=N)N)NC(=O)[C@H](CCCNC(=N)N)NC(=O)/C=C/c1ccco1)C(N)=O
Active: HeLa [1] | HeLa [2] | HeLa [3] | HeLa [4]

CC(C)=CCC/C(C)=C/CC/C(C)=C/CC/C(C)=C/CSC[C@H](NC(=O)[C@H](CCCNC(=N)N)NC(=O)/C=C/c1ccco1)C(N)=O
Active: HeLa [1] | HeLa [2] | HeLa [3] | HeLa [4]

CC(=O)N[C@@H](CCCCNC(=O)/C=C/c1ccco1)C(=O)N[C@@H](C)C(=O)N[C@@H](C)C(=O)N[C@@H](C)C(=O)N[C@@H](CO)C(=O)N[C@@H](CCCNC(=N)N)C(=O)N[C@@H](CCCNC(=N)N)C(=O)N[C@@H](CSC/C=C(\C)CC/C=C(\C)CC/C=C(\C)CCC=C(C)C)C(N)=O (Ac-K(Acryloyl(2E,3-(2-furyl)))AAASRRC(Geranylgeranyl)-NH2)
Active: HeLa [1] | HeLa [2] | HeLa [3] | HeLa [4]

CC(=O)N[C@@H](CCCCNC(=O)/C=C/c1ccco1)C(=O)N[C@@H](C)C(=O)N[C@@H](CO)C(=O)N[C@@H](CCCNC(=N)N)C(=O)N[C@@H](CCCNC(=N)N)C(=O)N[C@@H](CSC/C=C(\C)CC/C=C(\C)CC/C=C(\C)CCC=C(C)C)C(N)=O (Ac-K(Acryloyl(2E,3-(2-furyl)))ASRRC(Geranylgeranyl)-NH2)
Active: HeLa [1] | HeLa [2] | HeLa [3] | HeLa [4]

CC[C@H](C)[C@H](NC(=O)[C@H](CCCCN)NC(=O)[C@@H](NC(=O)[C@H](CC(N)=O)NC(=O)[C@H](CCCNC(=N)N)NC(=O)[C@@H](N)CSSC[C@H](NC(=O)[C@H](CCCNC(=N)N)NC(=O)[C@H](CCCNC(=N)N)NC(=O)[C@H](CO)NC(=O)[C@H](CCCCN)NC(=O)[C@H](CCCCN)NC(=O)/C=C/c1ccco1)C(=O)N[C@H](C(=O)N[C@@H](CC(C)C)C(=O)N[C@@H](CC(C)C)C(=O)O)C(C)C)[C@@H](C)CC)C(=O)N[C@@H](Cc1c[nH]c2ccccc12)C(=O)N[C@@H](Cc1ccccc1)C(=O)N[C@@H](CCC(N)=O)C(=O)N[C@@H](CC(N)=O)C(=O)N[C@@H](CCCNC(=N)N)C(=O)N[C@@H](CCCNC(=N)N)C(=O)N[C@@H](CC(N)=O)C(=O)N[C@@H](CC(C)C)C(=O)N[C@@H](CCCCN)C(=O)N[C@@H](Cc1c[nH]c2ccccc12)C(=O)N[C@@H](CCCCN)C(=O)N[C@@H](CCCCN)C(=O)O (I: H-CRNIKIWFQNRRNLKWKK-OH / II: {Acryloyl(2E,3-(2-furyl))}-KKSRRCVLL-OH; disulfide I:1-II:6)
Active: HeLa [1] | HeLa [2] | HeLa [3] | HeLa [4]
